Experimental data from paper PMC10921549 (Journal of Agricultural and Food Chemistry, 2024).
Values belong to the compound of their own block, whether it stands above or below them.

How the values were obtained:
[1] = target: T1, OR8H1 (Homo sapiens, UniProt Q8NGG4); test: HEK-293 cell-based cAMP luminescence; conditions: for KFO library screening response of OR8H1 (2σ-threshold): each KFO 300 μmol/L, normalized to OR8H1 response to 30 μmol/L TDN; for agonist validation by concentration–response relation on OR8H1: human OR8H1
T1 sequence (Q8NGG4 1-311): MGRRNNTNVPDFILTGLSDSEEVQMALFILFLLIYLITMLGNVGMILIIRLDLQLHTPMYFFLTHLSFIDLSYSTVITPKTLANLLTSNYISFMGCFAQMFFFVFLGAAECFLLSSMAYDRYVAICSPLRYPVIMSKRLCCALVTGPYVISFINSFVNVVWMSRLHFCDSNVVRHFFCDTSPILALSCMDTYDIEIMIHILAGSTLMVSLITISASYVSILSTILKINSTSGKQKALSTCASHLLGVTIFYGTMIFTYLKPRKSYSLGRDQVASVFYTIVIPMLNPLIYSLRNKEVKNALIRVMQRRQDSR
Procedure, shortened: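 In HEK-293 cells expressing recombinant human OR8H1 with GloSensor cAMP luciferase, each of 180 GC-pure food odorants is applied at 300 μmol/L (n = 1, triplicate). After basal subtraction, mock is subtracted and responses are normalized to the 30 μmol/L reference agonist signal; the hit threshold is 2σ. For concentration–response, EC50 comes from a nonlinear Hill fit (slope ≤2.9, weighted by 0.1/SD). Results are mean ± SD.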

[2] = tested on: OR2W1; conditions: present study and ref 50; cited from earlier work
[3] = tested on: ptOR8H1; test: HEK-293 cAMP luminescence assay, chimp ortholog ptOR8H1; format: cell-based, Pan troglodytes (chimpanzee); conditions: for response of chimp orthologue (concentration–response): ptOR8H1
Procedure, shortened: (§1)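 HEK-293 cells (37 °C, 5% CO2, 100% humidity; high-glucose DMEM, 10% FBS, 2 mM L-glutamine, penicillin/streptomycin) transiently express the OR ortholog with a GloSensor cAMP luciferase, and luminescence is read after odorant application. Basal signal is subtracted, data are normalized to a reference odorant–receptor maximum, and mock is subtracted. EC50 comes from a Hill fit weighted by 0.1/SD, with slope ≤2.9. Results are mean ± SD; surface expression is checked by flow cytometry.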

[4] = cited from earlier work
[5] = tested on: ecOR8H1; test: HEK-293 cAMP luminescence assay, horse ortholog ecOR8H1; format: cell-based, Equus caballus (horse)
Procedure, shortened: as §1

[6] = tested on: 386 human OR types and 380 of their most frequent variants; test: Screening of TDN against OR library of 766 cDNAs; format: cell-based; conditions: 100 μmol/L TDN, 766 OR cDNAs

EC50 [1]: 147 ± 8.64 µM
Structure (SMILES): COc1nccnc1C(C)C [Compound 3, 2-methoxy-3-propan-2-ylpyrazine]

EC50 [1]: 114 ± 20.1 µM
Structure (SMILES): C=CCc1ccc(OC)c(OC)c1 [Compound 2, 1,2-dimethoxy-4-prop-2-enylbenzene]
activation of OR2W1 [2]: did not activate

Structure (SMILES): CC(C)c1ccc(C=O)cc1 [Compound 7, 4-Propan-2-ylbenzaldehyde]
activation of OR2W1 [2]: did not activate | EC50 [1]: 92 ± 11.7 µM | response of chimp orthologue (concentration–response) [3]: responded

EC50 [1]: 193 ± 9.52 µM | KFO library screening response of OR8H1 (2σ-threshold) [1]: false-negative responder | agonist validation by concentration–response relation on OR8H1 [1]: agonist of OR8H1
Structure (SMILES): C=C(C)[C@@H]1CC=C(C)C(=O)C1 [Compound 6, (5R)-2-methyl-5-prop-1-en-2-ylcyclohex-2-en-1-one]

EC50 [1]: 336 ± 74.9 µM
Structure (SMILES): C=C(C)c1ccc(C)cc1 [Compound 1, 1-methyl-4-(prop-1-en-2-yl)benzene]

Structure (SMILES): CCCc1ccc(O)c(OC)c1 [Compound 5, 2-methoxy-4-propylphenol]
odor threshold (OT in water/EtOH (60/40)) ([4]; water/EtOH (60/40)): 1.9 ^b[35] μg/kg

KFO library screening response of OR8H1 (2σ-threshold) [1]: did not activate OR8H1
Structure (SMILES): CC(=O)OCCc1ccccc1 [2-phenylethyl acetate]

EC50 [1]: 32 ± 6.09 µM | EC50 ([3]; chimp ptOR8H1 in HEK-293, n = 3): 37.8 ± 29.1 µM
Structure (SMILES): Cc1ccc2c(c1)C=CCC2(C)C [TDN, 1,1,6-trimethyl-1,2-dihydronaphthalene]
response of horse orthologue to TDN [5]: nonresponding | odor (detection) threshold in Riesling wine ([4]; Riesling wine): 2.3 µg/L | odor threshold, originally reported [4]: 20 µg/L | detection threshold ([4]; spiked model wine): 2 µg/L | response of chimp orthologue (concentration–response) [3]: responded | efficacy lower than at the human receptor ([3]; ptOR8H1 versus human OR8H1): ~7 fold | receptor activation above 3σ-threshold in OR library screening [6]: exclusively activated a single OR above a 3σ-threshold: OR8H1

EC50 [1]: 206 ± 80.8 µM
Structure (SMILES): CC1=CCC(C(C)(C)S)CC1 (stereo not drawn) [Compound 8, 2-(4-methylcyclohex-3-en-1-yl)propane-2-thiol]
response of chimp orthologue (concentration–response) [3]: responded

agonist validation by concentration–response relation on OR8H1 [1]: agonist for OR8H1
Structure (SMILES): CC(=O)c1ccc2ccccc2c1 [2-acetylnaphthalene]
